Activity calls are given as the source filed them. The rule behind the calls is not given here.
Columns and labels:
[1] = target: T1, Aldo-keto reductase family 1 member C3 (Homo sapiens) (UniProt P42330); test: Inhibition of AKR1C3 in human 22Rv1 cells assessed as potentiation of enzalutamide-induced apoptosis by measuring increase in Bax level at 10 uM pre-incubated for 2 hrs before addition of pregnenolone for 24 hrs by Western blot analysis; format: cell-based; settings: CWR22R
T1 sequence (whole entry): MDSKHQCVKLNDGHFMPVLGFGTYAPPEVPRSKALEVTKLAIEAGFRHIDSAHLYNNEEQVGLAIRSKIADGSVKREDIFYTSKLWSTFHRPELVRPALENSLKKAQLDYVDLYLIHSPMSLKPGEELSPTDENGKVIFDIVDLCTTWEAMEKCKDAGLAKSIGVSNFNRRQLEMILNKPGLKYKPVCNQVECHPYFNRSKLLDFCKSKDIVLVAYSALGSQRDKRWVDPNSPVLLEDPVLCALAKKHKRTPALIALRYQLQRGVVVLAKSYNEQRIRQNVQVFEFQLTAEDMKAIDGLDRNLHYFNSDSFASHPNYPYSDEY
In short: (§1)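 Apoptotic markers in 22Rv1: 2 h pretreatment with or without 10 μM inhibitor and/or 50 μM enzalutamide, then 24 h 20 nM pregnenolone; Bax/Bcl-2 ratio as percent of control; cleaved caspase-3 also by immunofluorescence with DAPI.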

[2] = target: T1, Aldo-keto reductase family 1 member C3 (Homo sapiens); test: Inhibition of AKR1C3 in human 22Rv1 cells assessed as as reduction in AR mRNA expression at 10 to 20 uM pre-incubated for 2 hrs before pregnenolone stimulation for 24 hrs by RT-qPCR analysis; format: cell-based; settings: CWR22R
In short: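 22Rv1 cells pretreated 2 h with test agents, then stimulated 24 h with 20 nM pregnenolone; AR, TMPRSS2 and PSA mRNA measured by RT-qPCR, given as ratio to pregnenolone-free control.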

[3] = system: CWR22R; test: Induction of apoptosis in human 22Rv1 cells assessed as increase in cleaved PARP level at 10 uM pre-incubated for 2 hrs before addition of pregnenolone for 24 hrs by Western blot analysis; format: functional, cell-based; in short: as §1
[4] = target: T1, Aldo-keto reductase family 1 member C3 (Homo sapiens); test: Inhibition of AKR1C3 in human 22Rv1 cells assessed as as reduction in finasteride-induced metabolism of 4AD into testosterone at 10 to 20 uM pre-incubated for 2 hrs in presence of finasteride before 4AD addition for 24 hrs by EIA; format: cell-based; settings: CWR22R
In short: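 22Rv1 cells pretreated 2 h with or without 2 μM finasteride and/or inhibitor, then cultured 24 h with 100 nM 4AD; testosterone in cell extracts quantified by EIA and expressed as percent of finasteride-free control.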

[5] = target: T1, Aldo-keto reductase family 1 member C3 (Homo sapiens); test: Inhibition of AKR1C3 in human 22Rv1 cells assessed as as reduction in AR nuclear translocation at 10 to 20 uM pre-incubated for 2 hrs in absence of finasteride by Western blot analysis; format: cell-based; settings: CWR22R
[6] = Toxicity in Balb/c nu/nu athymic mouse xenografted with human 22Rv1 cells assessed as effect on liver histology at 50 mg/kg, ip dosed twice per week for 6 weeks by H and E staining dependent light microscopy based histopathological analysis; format: organism-based, CWR22R; settings: in vivo, 1008 h
In short: (§2)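 Mice carrying 22Rv1 xenografts were dosed intraperitoneally, with vehicle controls n=15 and treated groups n=10. Tissue sections of kidney, liver and lung were stained with hematoxylin and eosin and examined by light microscopy at ×40 magnification for histopathological changes.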

[7] = Toxicity in Balb/c nu/nu athymic mouse xenografted with human 22Rv1 cells assessed as effect on lung histology at 50 mg/kg, ip dosed twice per week for 6 weeks by H and E staining dependent light microscopy based histopathological analysis; format: organism-based, CWR22R; settings: in vivo, 1008 h; in short: as §2
[8] = system: CWR22R; test: Effect on AKR1C3 gene expression in human 22Rv1 cells at 10 uM incubated for 24 hrs by semiquantitative RT-PCR analysis; format: functional, cell-based
[9] = system: LNCaP; test: Inhibition of pregnenolone-induced cell proliferation of human LNCAP cells at 10 to 20 uM incubated for 72 hrs by alamar blue assay; format: functional, cell-based
In short: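 LNCaP and androgen-low-sensitive LNCaP-E9 cells pretreated 2 h with inhibitor, then 72 h with 20 nM pregnenolone; viable cells expressed as percent of untreated LNCaP control.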

[10] = system: CWR22R; test: Induction of apoptosis in human 22Rv1 cells assessed as increase in cleaved caspase-3 level at 10 uM pre-incubated for 2 hrs before addition of pregnenolone for 24 hrs by Western blot analysis; format: functional, cell-based; in short: as §1
[11] = system: CWR22R; test: Antitumor activity against human 22Rv1 cells xenografted in Balb/c nu/nu athymic mouse assessed as reduction in tumor volume at 50 mg/kg, ip dosed twice per week for 6 weeks; format: functional, organism-based
In short: (§3)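 22Rv1 xenograft mice dosed intraperitoneally with vehicle (control, n=15), 50 mg/kg (n=10) or 100 mg/kg (n=10); tumor size followed over time; body weights recorded.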

[12] = system: CWR22R; test: Inhibition of pregnenolone-induced cell proliferation of human 22Rv1 cells at 10 to 20 uM pre-incubated for 2 hrs before pregnenolone stimulation for 72 hrs by alamar blue assay; format: functional, cell-based
In short: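 22Rv1 cells (AKR1C3- and AR-expressing) pretreated 2 h with agents, then cultured 72 h with 20 nM pregnenolone; viable cell number given as percent of pregnenolone-free control.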

[13] = system: CWR22R; test: Antitumor activity against human 22Rv1 cells xenografted in Balb/c nu/nu athymic mouse assessed as increase in necrotic region in tumor tissue at 50 mg/kg, ip dosed twice per week for 6 weeks by H and E staining dependent light microscopy based histopathological analysis; format: functional, organism-based
In short: (§4)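 Tumor tissue, plus liver, kidney and lung, from xenografted mice given ip 50 or 100 mg/kg; sections stained with hematoxylin and eosin and examined at ×40 for necrotic areas.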

[14] = Toxicity in Balb/c nu/nu athymic mouse xenografted with human 22Rv1 cells assessed as effect on kidney histology at 50 mg/kg, ip dosed twice per week for 6 weeks by H and E staining dependent light microscopy based histopathological analysis; format: organism-based, CWR22R; settings: in vivo, 1008 h; in short: as §2
[15] = system: CWR22R; test: Antitumor activity against human 22Rv1 cells xenografted in Balb/c nu/nu athymic mouse assessed as increase in necrotic region in tumor tissue at 100 mg/kg, ip dosed twice per week for 6 weeks by H and E staining dependent light microscopy based histopathological analysis; format: functional, organism-based; in short: as §4
[16] = Toxicity in Balb/c nu/nu athymic mouse xenografted with human 22Rv1 cells assessed as effect on kidney histology at 100 mg/kg, ip dosed twice per week for 6 weeks by H and E staining dependent light microscopy based histopathological analysis; format: organism-based, CWR22R; settings: in vivo, 1008 h; in short: as §2
[17] = Toxicity in Balb/c nu/nu athymic mouse xenografted with human 22Rv1 cells assessed as effect on liver histology at 100 mg/kg, ip dosed twice per week for 6 weeks by H and E staining dependent light microscopy based histopathological analysis; format: organism-based, CWR22R; settings: in vivo, 1008 h; in short: as §2
[18] = Toxicity in Balb/c nu/nu athymic mouse xenografted with human 22Rv1 cells assessed as effect on lung histology at 100 mg/kg, ip dosed twice per week for 6 weeks by H and E staining dependent light microscopy based histopathological analysis; format: organism-based, CWR22R; settings: in vivo, 1008 h; in short: as §2
[19] = Toxicity in Balb/c nu/nu athymic mouse xenografted with human 22Rv1 cells assessed as effect on body weight at 100 mg/kg, ip dosed twice per week for 6 weeks […]; format: organism-based, CWR22R; settings: in vivo, 1008 h
In short: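 Mice carrying 22Rv1 xenografts received intraperitoneal injections. The vehicle control group had n=15 and each treated dose group had n=10. Average body weights were compared between treated and vehicle-control mice.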

[20] = system: CWR22R; test: Antitumor activity against human 22Rv1 cells xenografted in Balb/c nu/nu athymic mouse assessed as reduction in tumor volume at 100 mg/kg, ip dosed twice per week for 6 weeks; format: functional, organism-based; in short: as §3

| SMILES | inhibition [1] | inhibition [2] | Activity [3] | inhibition [4] | inhibition [5] | Activity [6] | Activity [7] | Activity [8] | inhibition [9] | Activity [10] | Activity [11] | inhibition [12] | Activity [13] | Activity [14] | Activity [15] | Activity [16] | Activity [17] | Activity [18] | Activity [19] | Activity [20] |
| --- | --- | --- | --- | --- | --- | --- | --- | --- | --- | --- | --- | --- | --- | --- | --- | --- | --- | --- | --- | --- |
| Cc1ccc(NC(=O)c2cc3cccc(O)c3oc2=N)cc1 | Active | Active | Active | Active | Active | Non-Toxic | Non-Toxic | inactive | Active | Active | Active | Active | Active | Non-Toxic | – | – | – | – | – | – |
| N=c1oc2c(O)cccc2cc1C(=O)Nc1ccc(F)cc1 | Active | Active | Active | Active | Active | – | – | inactive | Active | Active | – | Active | – | – | – | – | – | – | – | – |
| CCc1cccc(NC(=O)c2cc3cccc(O)c3oc2=N)c1 | – | – | – | – | – | – | – | – | – | – | – | – | – | – | Active | Non-Toxic | Non-Toxic | Non-Toxic | Non-Toxic | Active |

From ChEMBL document CHEMBL4619820, “Development of Novel AKR1C3 Inhibitors as New Potential Treatment for Castration-Resistant Prostate Cancer” (J Med Chem, 2020)
